Paper PMC8324087 (Angewandte Chemie (International ed. in English), 2021)
Like-named read-outs stand apart in the source and are kept apart here. Each block holds one molecule with its values, some of them ahead of it.

Tests used:
CCLP-FP cells = test: CellTiter-Glo anti-proliferation, CCLP-FP cells; type: cell-based; settings: read-out: anti-proliferative IC50, engineered FGFR2 fusion CCLP-FP cells, 3d
Summary of the method: (§1)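 Cell viability read by CellTiter-Glo after test compound exposure: 3d for CCLP-FP (CCLP-1 with ectopic FGFR2-PHGDH fusion) and CCLP1 (FGFR1 overexpression), 10d for ICC13–7 (endogenous FGFR2-OPTN fusion); anti-proliferative IC50 derived; mean ± SEM, n = 3.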

FGFR2-PHGDH = FGFR2-PHGDH (Homo sapiens, UniProt O43175+P21802); test: In vivo pharmacodynamics, CCLP1-FGFR2-PHGDH xenograft model; set-up: species or system mice; settings: 20 or 40 mg/kg, IP QD for 6d; tumors isolated 4h after last dose
Chain of FGFR2-PHGDH (P21802 458-767 limits assumed, one chain of several): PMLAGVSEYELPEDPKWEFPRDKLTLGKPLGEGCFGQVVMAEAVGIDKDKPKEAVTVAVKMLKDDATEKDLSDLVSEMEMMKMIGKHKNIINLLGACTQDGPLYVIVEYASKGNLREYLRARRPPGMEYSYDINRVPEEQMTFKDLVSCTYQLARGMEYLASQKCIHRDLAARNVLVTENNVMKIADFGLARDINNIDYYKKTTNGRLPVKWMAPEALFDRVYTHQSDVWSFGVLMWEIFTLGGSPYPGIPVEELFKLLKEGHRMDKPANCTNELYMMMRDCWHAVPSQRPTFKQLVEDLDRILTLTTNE
Summary of the method: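 Mice bearing CCLP1-FGFR2-PHGDH xenografts began dosing once tumours reached ~200 mm3. Test compound was given at 20 or 40 mg/kg IP once daily for 6 d to assess in vivo degradation and signaling.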

all FGFR isoforms = test: Biochemical inhibition of FGFR isoforms; settings: Table S1
Summary of the method: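 FGFR isoform IC50s measured by Z'-LYTE kinase assay, run as an outsourced service.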

FGFR1 = FGFR1 (Homo sapiens, UniProt P11362); test: Immunoblot analysis of FGFR1 degradation in CCLP1 cells; type: cell-based
Chain of FGFR1 (P11362 22-822): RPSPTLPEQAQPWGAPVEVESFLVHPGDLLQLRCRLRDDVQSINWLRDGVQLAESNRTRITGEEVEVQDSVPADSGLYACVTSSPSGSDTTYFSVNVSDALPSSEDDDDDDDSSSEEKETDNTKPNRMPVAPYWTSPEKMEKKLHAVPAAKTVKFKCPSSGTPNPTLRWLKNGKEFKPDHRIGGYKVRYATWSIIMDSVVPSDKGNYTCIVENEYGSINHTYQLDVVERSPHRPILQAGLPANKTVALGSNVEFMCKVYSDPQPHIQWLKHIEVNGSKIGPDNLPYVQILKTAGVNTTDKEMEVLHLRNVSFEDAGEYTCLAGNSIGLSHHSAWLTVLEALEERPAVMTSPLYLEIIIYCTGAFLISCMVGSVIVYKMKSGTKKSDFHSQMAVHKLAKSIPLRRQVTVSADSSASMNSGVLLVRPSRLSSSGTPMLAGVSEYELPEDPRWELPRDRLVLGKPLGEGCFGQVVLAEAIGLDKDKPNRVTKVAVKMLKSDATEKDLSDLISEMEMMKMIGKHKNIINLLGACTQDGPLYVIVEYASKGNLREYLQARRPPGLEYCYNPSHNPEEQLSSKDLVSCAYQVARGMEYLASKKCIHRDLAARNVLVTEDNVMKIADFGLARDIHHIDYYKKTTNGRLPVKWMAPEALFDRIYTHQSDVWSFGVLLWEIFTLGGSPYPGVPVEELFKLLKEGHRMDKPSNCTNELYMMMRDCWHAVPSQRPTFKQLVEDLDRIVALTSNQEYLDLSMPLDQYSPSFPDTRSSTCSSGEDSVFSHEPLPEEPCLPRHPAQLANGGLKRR

CCLP1 cells = test: CellTiter-Glo anti-proliferation, CCLP1 cells; type: cell-based; settings: read-out: anti-proliferative IC50, FGFR1 overexpressing CCLP1 cells, 3d
Summary of the method: as §1

[1] = Pharmacokinetics study in mice; type: in vivo
Summary of the method: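 Mice received a single dose of test compound by intravenous injection (1 mg/kg), intraperitoneal injection (3 mg/kg) or oral administration (10 mg/kg) for pharmacokinetic profiling.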

FGFR2 [2] = biological target: T1, FGFR2 (Homo sapiens, UniProt P21802); test: Immunoblot analysis of FGFR2 degradation in KATO III cells; type: cell-based
Summary of the method: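 FGFR2-amplified KATO III cells exposed to test compound at 1 µM for 24h, across a concentration series for 6h, over a time course, or for 4h beside a negative-control analogue. For rescue, cells were pretreated 2h with BGJ398, a VHL ligand, bortezomib or MLN4924, then given test compound for 4h. Full-length FGFR2 was detected by immunoblot.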
Target sequence in this assay (P21802 430-767 limits assumed): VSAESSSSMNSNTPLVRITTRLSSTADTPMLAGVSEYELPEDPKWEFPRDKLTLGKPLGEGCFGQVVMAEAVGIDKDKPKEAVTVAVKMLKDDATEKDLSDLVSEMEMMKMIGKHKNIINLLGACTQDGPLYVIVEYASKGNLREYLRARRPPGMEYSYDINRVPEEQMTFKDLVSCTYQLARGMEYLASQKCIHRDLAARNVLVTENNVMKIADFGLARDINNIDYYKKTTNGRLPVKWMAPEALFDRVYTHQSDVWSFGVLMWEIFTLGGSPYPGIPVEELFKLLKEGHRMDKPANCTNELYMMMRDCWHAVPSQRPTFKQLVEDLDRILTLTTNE

FGFR2 [3] = biological target: T1, FGFR2; test: Z'-LYTE kinase assay; type: biochemical
Target sequence in this assay (P21802 22-821): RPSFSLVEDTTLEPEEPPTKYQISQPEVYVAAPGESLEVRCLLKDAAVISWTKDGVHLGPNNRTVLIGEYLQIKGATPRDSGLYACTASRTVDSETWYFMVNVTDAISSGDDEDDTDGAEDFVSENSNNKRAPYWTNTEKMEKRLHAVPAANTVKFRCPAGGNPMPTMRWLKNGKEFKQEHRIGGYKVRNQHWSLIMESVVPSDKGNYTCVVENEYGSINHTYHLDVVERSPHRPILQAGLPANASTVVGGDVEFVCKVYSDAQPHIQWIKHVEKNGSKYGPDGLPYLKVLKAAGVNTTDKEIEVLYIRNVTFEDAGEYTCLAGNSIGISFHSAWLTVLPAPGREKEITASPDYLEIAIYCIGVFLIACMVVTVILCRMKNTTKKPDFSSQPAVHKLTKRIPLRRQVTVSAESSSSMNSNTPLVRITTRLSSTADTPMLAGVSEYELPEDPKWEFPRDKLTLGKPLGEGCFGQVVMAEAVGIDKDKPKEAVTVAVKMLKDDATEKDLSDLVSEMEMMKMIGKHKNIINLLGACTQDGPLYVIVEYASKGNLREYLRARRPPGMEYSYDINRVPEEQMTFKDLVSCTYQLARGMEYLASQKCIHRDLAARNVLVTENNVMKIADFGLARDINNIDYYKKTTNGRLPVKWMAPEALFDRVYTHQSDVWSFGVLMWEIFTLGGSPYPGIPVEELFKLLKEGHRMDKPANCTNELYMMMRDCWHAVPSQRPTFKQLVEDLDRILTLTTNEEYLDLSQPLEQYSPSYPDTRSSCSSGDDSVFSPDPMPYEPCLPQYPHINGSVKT

FGFR2-OPTN fusion = FGFR2-OPTN fusion (Homo sapiens, UniProt P21802+Q96CV9); test: Immunoblot analysis of FGFR2-OPTN fusion in ICC13–7 cells; type: cell-based; settings: 100 nM and 1 µM, 24h
Chain of FGFR2-OPTN fusion (P21802 431-767 limits assumed, one chain of several): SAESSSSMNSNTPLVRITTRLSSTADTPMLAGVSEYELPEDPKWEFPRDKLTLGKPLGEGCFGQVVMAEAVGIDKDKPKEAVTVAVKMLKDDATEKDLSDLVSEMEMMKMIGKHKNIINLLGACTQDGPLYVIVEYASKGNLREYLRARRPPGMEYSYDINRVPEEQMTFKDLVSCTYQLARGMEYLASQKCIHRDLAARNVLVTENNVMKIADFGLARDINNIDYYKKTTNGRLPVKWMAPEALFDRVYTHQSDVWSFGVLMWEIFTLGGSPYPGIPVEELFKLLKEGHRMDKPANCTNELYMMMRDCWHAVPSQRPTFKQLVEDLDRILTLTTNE
Summary of the method: (§2)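 Immunoblot for FGFR2 fusion protein after 24 h exposure to test compound. FGFR2-PHGDH fusion is ectopically expressed in CCLP-1 cells (CCLP-1-FP); FGFR2-OPTN is endogenous in ICC13–7 cells. Both fusions carry nearly the full FGFR2 coding sequence (extracellular, transmembrane and kinase domains) fused in-frame to dimerization-domain partners.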

ICC13–7 cells = test: CellTiter-Glo anti-proliferation, ICC13–7 cells; type: cell-based; settings: read-out: anti-proliferative IC50, FGFR2 fusion-positive ICC13–7 cells, 10d
Summary of the method: as §1

FGFR3 = FGFR3 (Homo sapiens, UniProt P22607); test: Immunoblot analysis of FGFR3 in JHH7 cells; type: cell-based; settings: 16h
Chain of FGFR3 (P22607 23-806): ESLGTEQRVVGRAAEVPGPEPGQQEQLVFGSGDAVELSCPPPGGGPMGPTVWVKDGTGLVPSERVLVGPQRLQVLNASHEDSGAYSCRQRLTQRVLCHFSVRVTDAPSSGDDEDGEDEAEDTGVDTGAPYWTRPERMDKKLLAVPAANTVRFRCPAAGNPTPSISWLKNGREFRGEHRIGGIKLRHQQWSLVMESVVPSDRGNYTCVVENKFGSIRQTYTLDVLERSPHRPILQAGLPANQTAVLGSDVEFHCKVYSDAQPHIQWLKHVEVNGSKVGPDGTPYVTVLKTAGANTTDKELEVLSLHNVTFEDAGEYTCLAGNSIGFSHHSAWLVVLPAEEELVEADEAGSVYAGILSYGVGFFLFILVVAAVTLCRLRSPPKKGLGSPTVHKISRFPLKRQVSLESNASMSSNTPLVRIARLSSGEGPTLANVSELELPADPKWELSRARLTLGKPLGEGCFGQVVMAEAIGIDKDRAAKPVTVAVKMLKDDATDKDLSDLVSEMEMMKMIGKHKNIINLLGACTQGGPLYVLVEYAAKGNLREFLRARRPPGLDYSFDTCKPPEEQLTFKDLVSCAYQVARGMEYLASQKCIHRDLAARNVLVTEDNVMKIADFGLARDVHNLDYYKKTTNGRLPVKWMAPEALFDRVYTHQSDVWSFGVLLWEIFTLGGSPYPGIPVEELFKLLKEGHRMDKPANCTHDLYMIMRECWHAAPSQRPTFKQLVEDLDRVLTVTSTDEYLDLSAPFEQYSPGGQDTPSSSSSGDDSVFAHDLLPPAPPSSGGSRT

FGFR2-PHGDH fusion = FGFR2-PHGDH fusion (Homo sapiens, UniProt O43175+P21802); test: Immunoblot analysis of FGFR2-PHGDH fusion in CCLP-1-FP cells; type: cell-based; settings: 100 nM and 1 µM, 24h
Chain of FGFR2-PHGDH fusion (P21802 431-767 limits assumed, one chain of several): as the sequence (P21802 431-767 limits assumed, one chain of several) above
Summary of the method: as §2

[4] = system: phosphorylation of FRS2 or ERK; test: Immunoblot of downstream FGFR2 signaling; type: cell-based; settings: CCLP1-FP cells, 50 nM, 4 or 8 hours
Summary of the method: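 CCLP1 cells ectopically expressing the FGFR2-PHGDH fusion were exposed to test compound at 50 nM for 4 or 8 hours. Lysates were immunoblotted for the fusion protein and for signaling markers.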

Kelly cells = test: Quantitative mass spectrometry-based proteomics in Kelly cells; type: cell-based; settings: 5h treatment, 1 µM
Summary of the method: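 Kelly cells, which express both FGFR1 and FGFR2, given test compound at 1 µM for 5h. Quantitative mass spectrometry-based proteomics gave relative abundance of proteins across the proteome.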

FGFR4 = FGFR4 (Homo sapiens, UniProt P22455); test: Immunoblot analysis of FGFR4 in JHH7 cells; type: cell-based; settings: 16h
Chain of FGFR4 (P22455 22-802): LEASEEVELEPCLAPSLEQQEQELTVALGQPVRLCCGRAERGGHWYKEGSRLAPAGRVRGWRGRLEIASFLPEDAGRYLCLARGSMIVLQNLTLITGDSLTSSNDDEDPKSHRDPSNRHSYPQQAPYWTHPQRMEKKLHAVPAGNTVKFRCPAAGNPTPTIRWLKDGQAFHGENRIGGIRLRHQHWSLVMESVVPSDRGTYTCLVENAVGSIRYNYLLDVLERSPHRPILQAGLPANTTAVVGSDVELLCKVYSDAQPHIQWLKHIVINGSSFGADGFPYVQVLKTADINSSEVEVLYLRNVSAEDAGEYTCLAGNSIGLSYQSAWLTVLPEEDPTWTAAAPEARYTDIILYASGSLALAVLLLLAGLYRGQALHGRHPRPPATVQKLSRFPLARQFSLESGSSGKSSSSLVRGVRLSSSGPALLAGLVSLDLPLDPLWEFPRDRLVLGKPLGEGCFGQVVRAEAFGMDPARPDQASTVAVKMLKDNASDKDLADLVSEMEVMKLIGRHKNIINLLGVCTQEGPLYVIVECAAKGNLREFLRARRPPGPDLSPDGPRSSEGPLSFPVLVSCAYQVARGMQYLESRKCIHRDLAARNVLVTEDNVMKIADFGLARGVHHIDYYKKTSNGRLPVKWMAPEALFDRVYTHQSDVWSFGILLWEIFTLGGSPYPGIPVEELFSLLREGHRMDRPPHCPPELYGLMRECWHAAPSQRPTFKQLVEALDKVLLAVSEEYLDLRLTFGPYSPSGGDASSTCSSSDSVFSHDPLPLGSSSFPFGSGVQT

[5] = read-out: FGFR2 IC50, BGJ398-VHL based degraders

- IC50 (FGFR2 [3]; [5]): 30 nM
SMILES: COc1cc(OC)c(Cl)c(NC(=O)N(C)c2cc(Nc3ccc(N4CCN(CC(=O)NCCC(=O)N[C@H](C(=O)N5C[C@H](O)C[C@H]5C(=O)N[C@@H](C)c5ccc(-c6scnc6C)cc5)C(C)(C)C)CC4)cc3)ncn2)c1Cl [NJH-05-043]

- IC50 (FGFR2 [3]; [5]): 30 nM
SMILES: COc1cc(OC)c(Cl)c(NC(=O)N(C)c2cc(Nc3ccc(N4CCN(CCC(=O)N[C@H](C(=O)N5C[C@H](O)C[C@H]5C(=O)N[C@@H](C)c5ccc(-c6scnc6C)cc5)C(C)(C)C)CC4)cc3)ncn2)c1Cl [NJH-05–166]

- IC50 (FGFR2 [3]; [5]): 33 nM
SMILES: COc1cc(OC)c(Cl)c(NC(=O)N(C)c2cc(Nc3ccc(N4CCN(C(=O)NCCOCCC(=O)NC(C(=O)N5CC(O)CC5C(=O)NC(C)c5ccc(-c6scnc6C)cc5)C(C)(C)C)CC4)cc3)ncn2)c1Cl (stereo not drawn) [NJH-05-044]

- IC50 (FGFR2 [3]; [5]): 59 nM
SMILES: COc1cc(OC)c(Cl)c(NC(=O)N(C)c2cc(Nc3ccc(N4CCN(CC(=O)NCCCCCOc5cc(-c6scnc6C)ccc5[C@H](C)NC(=O)[C@@H]5C[C@@H](O)CN5C(=O)[C@@H](NC(C)=O)C(C)(C)C)CC4)cc3)ncn2)c1Cl [DGY-11-123]

- IC50 (FGFR2 [3]; read-out: FGFR2 IC50, BGJ398-IMiDs based degraders): 33 nM
SMILES: COc1cc(OC)c(Cl)c(NC(=O)N(C)c2cc(Nc3ccc(N4CCN(CC(=O)NCCCCCOc5cccc6c5C(=O)N(C5CCC(=O)NC5=O)C6=O)CC4)cc3)ncn2)c1Cl (stereo not drawn) [DGY-09-073]

- IC50 (FGFR2 [3]; [5]): 16 nM
SMILES: COc1cc(OC)c(Cl)c(NC(=O)N(C)c2cc(Nc3ccc(N4CCN(CCCCCC(=O)N[C@H](C(=O)N5C[C@H](O)C[C@H]5C(=O)N[C@@H](C)c5ccc(-c6scnc6C)cc5)C(C)(C)C)CC4)cc3)ncn2)c1Cl [NJH-05-123]

Second part, the molecule before the results:

SMILES: COc1cc(OC)c(Cl)c(NC(=O)N(C)c2cc(Nc3ccc(N4CCN(CC(=O)N[C@H](C(=O)N5C[C@H](O)C[C@H]5C(=O)N[C@@H](C)c5ccc(-c6scnc6C)cc5)C(C)(C)C)CC4)cc3)ncn2)c1Cl [DGY-09-192]
- IC50 (CCLP-FP cells): 8 nM
- FGFR2-PHGDH protein levels in tumor (FGFR2-PHGDH): reduction
- phosphorylation of downstream markers FRS2 and ERK1/2 in tumor (FGFR2-PHGDH): reduction
- Inhibition of FGFR isoforms (all FGFR isoforms): equally potent inhibitor for all FGFR isoforms
- Dmax of FGFR1 degradation (FGFR1; 16h): 85%
- DC50 (FGFR1; read-out: DC50 of FGFR1 degradation, 16h): 4.35 nM
- IC50 (CCLP1 cells): 17 nM
- AUClast ([1]; ip 3 mg/kg): 7.33 µM·h
- CL ([1]; ip 3 mg/kg): 6.84 mL/min/kg
- Cmax ([1]; ip 3 mg/kg): 1490 nM
- T1/2 ([1]; ip 3 mg/kg): 4.25 h
- Tmax ([1]; ip 3 mg/kg): 1.33 h
- AUClast ([1]; iv 1 mg/kg): 2.94 µM·h
- CL ([1]; iv 1 mg/kg): 5.58 mL/min/kg
- Cmax ([1]; iv 1 mg/kg): 1600 nM
- T1/2 ([1]; iv 1 mg/kg): 5.45 h
- Tmax ([1]; iv 1 mg/kg): 0.08 h
- Vss ([1]; iv 1 mg/kg): 1.41 L/kg
- oral bioavailability ([1]; oral 10 mg/kg): negligible
- AUClast ([1]; po 10 mg/kg): 0.07 µM·h
- CL ([1]; po 10 mg/kg): 1550.77 mL/min/kg
- Cmax ([1]; po 10 mg/kg): 10 nM
- Fpo ([1]; po 10 mg/kg): 0.2
- T1/2 ([1]; po 10 mg/kg): 5.10 h
- Tmax ([1]; po 10 mg/kg): 1.67 h
- clearance ([1]; via IV and IP administration): low clearance
- half-life (T1/2) ([1]; via IV and IP administration): 5 h
- Concentration at which hook effect is observed (FGFR2 [2]; 6h dose titration): above 5 µM
- Dmax of FGFR2 degradation (FGFR2 [2]; 6h treatment): 74%
- Degradation of full length FGFR2 protein (FGFR2 [2]; 24h treatment at 1 µM): most potent degradation
- Time to significant FGFR2 degradation (FGFR2 [2]; time course): ≤ 4 h
- IC50 (FGFR2 [3]; [5]): 34 nM
- Degradation of FGFR2-OPTN fusion protein (FGFR2-OPTN fusion): dose-dependent degradation
- IC50 (ICC13–7 cells): 40 nM
- Effect on FGFR3 protein levels (FGFR3): minimal effects
- Degradation of FGFR2-PHGDH fusion protein (FGFR2-PHGDH fusion): dose-dependent degradation
- Suppression of downstream FGFR2 signaling (phosphorylation of FRS2 or ERK) [4]: durably suppressed
- Proteome-wide degradation selectivity (Kelly cells): high selectivity for FGFR1 and FGFR2 with PDE6D as an off-target
- Effect on FGFR4 protein levels (FGFR4): minimal effects

SMILES: COc1cc(OC)c(Cl)c(NC(=O)N(C)c2cc(Nc3ccc(N4CCN(CC(=O)NCCCCCSC(C)(C)C(NC(C)=O)C(=O)N5CC(O)CC5C(=O)NC(C)c5ccc(-c6scnc6C)cc5)CC4)cc3)ncn2)c1Cl (stereo not drawn) [DGY-11-122]
- IC50 (FGFR2 [3]; [5]): 43 nM

SMILES: CCN1CCN(c2ccc(Nc3cc(N(C)C(=O)Nc4c(Cl)c(OC)cc(OC)c4Cl)ncn3)cc2)CC1 [BGJ398, reference compound]
- Rescue of DGY-09-192 induced FGFR2 degradation by pretreatment (FGFR2 [2]; 2h pretreatment then DGY-09-192 for 4h): rescued FGFR2 degradation

SMILES: COc1cc(OC)c(Cl)c(NC(=O)N(C)c2cc(Nc3ccc(N4CCN(CCCC(=O)N[C@H](C(=O)N5C[C@H](O)C[C@H]5C(=O)N[C@@H](C)c5ccc(-c6scnc6C)cc5)C(C)(C)C)CC4)cc3)ncn2)c1Cl [NJH-05–132]
- IC50 (FGFR2 [3]; [5]): 10 nM
